The target in assay [1] is Cannabinoid receptor 1 (Rattus norvegicus, UniProt P20272). As to the kind of experiment: Displacement of [3H]CP-55,940 from rat brain CB1 receptor. Put shortly:
(§1)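 Competition binding with [3H]CP-55,940 on rat brain membranes (CB1) or on membranes from HEK293 cells expressing mouse or human CB2. Screened first at two points in triplicate. Where that screen gave Ki below 1000 nM, Ki was taken from one 8-point experiment run in triplicate.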
For orientation: Loss of bound radioactivity is the signal in a displacement assay; it reports binding, not function.

Assay [2] addresses Cannabinoid receptor 2 (Mus musculus, UniProt P47936). As to the kind of experiment: Displacement of [3H]CP-55,940 from mouse CB2 receptor expressed in HEK293 cells. The class given is cell-based. In outline: as §1
Assay [3] addresses Cannabinoid receptor 2 (Homo sapiens, UniProt P34972). As to the kind of experiment: Displacement of [3H]CP-55,940 from human CB2 receptor expressed in HEK293 cells. The class given is cell-based. In outline:
as §1

Assay [4] is described as follows: Selectivity ratio of Ki for rat CB1 receptor to Ki for mouse CB2 receptor.
Assay [5] concerns the target Cannabinoid receptor 2 (Mus musculus) (UniProt P47936). The settings on record: HEK293, 342 nM.

The pKi is the Ki on a negative log10 scale, so that one unit is a factor of ten. A higher pKi goes with a low Ki.

pKi: −log10 of the molar value.

Chain of Cannabinoid receptor 2 (Homo sapiens, UniProt P34972) (P34972 whole entry): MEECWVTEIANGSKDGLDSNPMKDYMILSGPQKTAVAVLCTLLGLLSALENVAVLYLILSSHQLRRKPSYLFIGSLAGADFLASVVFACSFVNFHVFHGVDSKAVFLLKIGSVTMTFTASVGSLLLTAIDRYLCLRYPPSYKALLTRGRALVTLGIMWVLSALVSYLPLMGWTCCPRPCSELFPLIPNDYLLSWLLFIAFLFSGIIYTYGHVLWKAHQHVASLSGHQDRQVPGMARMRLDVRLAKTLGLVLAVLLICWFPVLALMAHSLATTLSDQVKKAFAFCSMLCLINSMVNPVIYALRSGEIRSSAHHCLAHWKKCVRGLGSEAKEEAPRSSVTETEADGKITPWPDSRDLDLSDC
Chain of Cannabinoid receptor 2 (Mus musculus, UniProt P47936) (P47936 whole entry): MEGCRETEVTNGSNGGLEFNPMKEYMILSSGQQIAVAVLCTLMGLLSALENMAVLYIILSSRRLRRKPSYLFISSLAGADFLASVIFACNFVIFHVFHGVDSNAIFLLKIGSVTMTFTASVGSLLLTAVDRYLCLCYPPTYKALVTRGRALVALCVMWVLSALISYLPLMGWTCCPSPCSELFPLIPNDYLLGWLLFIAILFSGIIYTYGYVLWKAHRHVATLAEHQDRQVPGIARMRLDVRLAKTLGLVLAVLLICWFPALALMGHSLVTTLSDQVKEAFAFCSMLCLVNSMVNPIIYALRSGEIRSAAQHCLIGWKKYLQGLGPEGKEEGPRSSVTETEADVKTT
Chain of Cannabinoid receptor 1 (P20272 whole entry): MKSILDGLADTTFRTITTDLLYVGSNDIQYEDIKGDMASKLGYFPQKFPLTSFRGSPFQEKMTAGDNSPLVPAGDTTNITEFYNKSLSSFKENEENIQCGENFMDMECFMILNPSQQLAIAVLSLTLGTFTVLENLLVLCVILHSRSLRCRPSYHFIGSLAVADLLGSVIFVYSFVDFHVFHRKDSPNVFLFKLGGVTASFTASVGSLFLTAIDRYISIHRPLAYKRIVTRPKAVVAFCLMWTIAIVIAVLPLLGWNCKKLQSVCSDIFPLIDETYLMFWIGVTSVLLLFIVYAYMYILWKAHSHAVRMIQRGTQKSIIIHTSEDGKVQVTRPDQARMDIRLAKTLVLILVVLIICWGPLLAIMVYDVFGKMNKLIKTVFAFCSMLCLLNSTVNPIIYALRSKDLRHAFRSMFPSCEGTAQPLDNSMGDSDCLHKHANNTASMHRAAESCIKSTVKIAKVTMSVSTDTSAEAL
Chain of Cannabinoid receptor 2 (Mus musculus) (P47936 whole entry): as the sequence (P47936 whole entry) above

Regarding `CC1(C)Oc2cc(C(=O)c3cncs3)cc(O)c2[C@@H]2C[C@H](O)CC[C@H]21`, the negative logarithm of the Ki (pKi) in assay [1] and in assay [2] was less than 6.00 in each case.
On to `CC1(C)Oc2cc(C(=O)c3ccoc3)cc(O)c2[C@@H]2C[C@H](O)CC[C@H]21`, for which the pKi in assay [1] and in assay [2] was less than 6.00 each time.
On to `CC1(C)Oc2cc(C(=O)c3cscn3)cc(O)c2[C@@H]2C[C@H](O)CC[C@H]21`, for which the pKi in assay [3], in assay [1] and in assay [2] was less than 6.00 in each case.
Regarding `CC1(C)Oc2cc(C(=O)c3cc4ccccc4o3)cc(O)c2[C@@H]2C[C@H](O)CC[C@H]21`, the pKi is 6.68 in assay [3], 5.87 in assay [1] and 6.79 in assay [2].
`CC1(C)Oc2cc(C(=O)c3cccs3)cc(O)c2[C@@H]2C[C@H](O)CC[C@H]21`: the negative-log Ki (pKi) in assay [1] and in assay [2] was less than 6.00 throughout.
As for `CC1(C)Oc2cc(C(=O)c3ccsc3)cc(O)c2[C@@H]2C[C@H](O)CC[C@H]21`, the pKi was 5.81 in assay [3], 5.98 in assay [1] and 6.28 in assay [2].
On to `CC1(C)Oc2cc(C(=O)c3cccnc3)cc(O)c2[C@@H]2C[C@H](O)CC[C@H]21`, for which the pKi in assay [3], in assay [1] and in assay [2] was less than 6.00 throughout.
`CC1(C)Oc2cc(C(=O)c3cc4ccccc4s3)cc(O)c2[C@@H]2C[C@H](O)CC[C@H]21`: the pKi is 6.95 in assay [3], 6.81 in assay [1] and 6.82 in assay [2].
With `CC1(C)Oc2cc(C(=O)c3cccc(C(F)(F)F)c3)cc(O)c2[C@@H]2C[C@H](O)CC[C@H]21`, the pKi in assay [3] was 7.43; in assay [1] it was 7.21; in assay [2], 7.34.
Take `CC1(C)Oc2cc(C(=O)c3cccc(F)c3)cc(O)c2[C@@H]2C[C@H](O)CC[C@H]21`: the pKi was 6.34 in assay [1] and 6.43 in assay [2].
For `CC1(C)Oc2cc(C(=O)c3ccco3)cc(O)c2[C@@H]2C[C@H](O)CC[C@H]21`, the pKi in assay [1] and in assay [2] was less than 6.00 each time.
For the compound `CC1(C)Oc2cc(C(=O)c3coc4ccccc34)cc(O)c2[C@@H]2C[C@H](O)CC[C@H]21`, the pKi in assay [3] was 6.93; in assay [1] it was 5.54; in assay [2], 6.77. In assay [4], the Ratio Ki turned out to be 17.
As to `CC1(C)Oc2cc(C(=O)c3csc4ccccc34)cc(O)c2[C@@H]2C[C@H](O)CC[C@H]21`, the negative-log Ki (pKi) is 6.90 in assay [3], 5.90 in assay [1] and 7.47 in assay [2]. The Bmax in assay [5] is 67%. In assay [4], the Ratio Ki turned out to be 37.
As to `CC1(C)Oc2cc(C(=O)c3c[nH]c4ccccc34)cc(O)c2[C@@H]2C[C@H](O)CC[C@H]21`, the pKi was 6.80 in assay [3], 5.98 in assay [1] and 7.22 in assay [2]. Further, the Ratio Ki in assay [4] came to 17.
Consider `CC1(C)Oc2cc(C(=O)c3ccncc3)cc(O)c2[C@@H]2C[C@H](O)CC[C@H]21`, for which the pKi in assay [3], in assay [1] and in assay [2] was less than 6.00 each time.
As for `CC1(C)Oc2cc(C(=O)c3ccccn3)cc(O)c2[C@@H]2C[C@H](O)CC[C@H]21`, the pKi in assay [3], in assay [1] and in assay [2] was less than 6.00 in each case.
Turning to `Cn1cc(C(=O)c2cc(O)c3c(c2)OC(C)(C)[C@@H]2CC[C@@H](O)C[C@@H]32)c2ccccc21`, the values for the negative logarithm of the Ki (pKi) in assay [3], in assay [1] and in assay [2] were 5.52, 5.49 and 6.39, respectively.
On to `CC1(C)Oc2cc(C(=O)c3ccncc3F)cc(O)c2[C@@H]2C[C@H](O)CC[C@H]21`, for which the negative-log Ki (pKi) in assay [1] and in assay [2] was less than 6.00 throughout.
In the case of `CC1(C)Oc2cc(C(=O)c3ccccc3)cc(O)c2[C@@H]2C[C@H](O)CC[C@H]21`, the pKi was 6.23 in assay [3], 6.01 in assay [1] and 6.61 in assay [2].

These data come from ChEMBL document CHEMBL2062418, “C3-heteroaroyl cannabinoids as photolabeling ligands for the CB2 cannabinoid receptor” (Bioorg Med Chem Lett, 2012).
